# From PubChem BioAssay
# NTR1 ag: NTR1 (human) agonism | P30989 | NTR1-U2OS beta-arrestin-GFP spot imaging, agonist mode | activation, % at 20 µM | 0.17% of 330,000 active | AID 493036;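 active = activation at or above 40% of the spot to cytoplasm intensity ratio, with at least 20 cells analyzed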
# PLCb3 inh: blocks human PLC-beta3 enzyme activity. Q01970. Purified PLC-beta3, fluorogenic substrate, fluorescence. inhibition, % at 12.2 µM. 0.18% of 370,000 active. AID 720704; in the data active = inhibition above about 11%
# PLC-gamma1 inh: PLC-gamma1 (human) inhibition, primary screen | P19174 | AID 720700 | purified PLC-gamma1, fluorogenic substrate, fluorescence | inhibition, % at 12.2 µM | 0.84% of 370,000 active
# Arrestin-AP2 inh: blocks beta-arrestin peptide binding to AP2 adaptin. FITC-arrestin peptide / GST-AP2 beads, flow cytometry; AP2 beta2 appendage carries R879A mutation. AID 504490. 0.31% of 340,000 active. inhibition, % at 10 µM;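 active = inhibition above a set limit, near 3 SD of compounds lacking own fluorescence, cut at about 54% in these data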
#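 system = GST-tagged AP2 beta2-adaptin appendage (R879A) on 4 µm glutathione beads | reagent = FITC-labelled arrestin peptide probe, 50 nM final | schedule = compound with beads 12 min RT, then probe 1 h RT | signal = HyperCyt-sampled flow cytometry, FL1 channel, ex 488/em 535 nm | read-out = percent response from loss of bead-bound FITC fluorescence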
# PLCgamma1 ctr: PLC-gamma1 inhibition, counter-screen for PLC-beta3 hits. shares compounds with PLC-gamma1 inh. purified PLC-gamma1, fluorogenic substrate, fluorescence. inhibition, % at 12.3 µM. 3.1% of 3,300 active. AID 743258
# PLCb3 confirm: human PLC-beta3 inhibition, confirmation | shares compounds with PLC-gamma1 inh | purified PLC-beta3, fluorogenic substrate fluorescence | inhibition, % at 12.3 µM | 1% of 3,300 active; in the data active = inhibition above about 11%
# Hits are given with their value; - = inactive; . = not tested or not shown. Hits are enriched below; roughly 1.3% of the tested compounds scored in any of these assays. Cut-off read from the data, not from the text of the source, unless noted: active = inhibition above about 9.5%; inactive = the rest.
SMILES,NTR1 ag,PLCb3 inh,PLC-gamma1 inh,Arrestin-AP2 inh,PLCgamma1 ctr,PLCb3 confirm
Cc1ccc(N2CCN(/N=C\c3cccnc3)CC2)cc1,.,-,-,.,.,.
CCOc1cc(/C=C2\C(=O)ON=C2c2ccccc2)ccc1OC,-,-,-,-,.,.
NCCCCC(N)c1cn([C@@H](CCC(=O)O)C(=O)N2CCNCC2)nn1 (stereo partly drawn),-,13,-,-,-,-
COc1ccc(-c2nc(N)nc(C(F)(F)F)c2-c2csc(C)n2)c(O)c1,-,-,11,-,-,-
CCOc1cc(S(=O)(=O)NC2CC(C)(C)NC(C)(C)C2)ccc1Cl,-,-,-,-,.,.
O=S(=O)(c1cc(O)ccc1O)c1cccc2c(S(=O)(=O)c3cc(O)ccc3O)cccc12,-,-,10,-,-,-
COc1ccc(-n2c(C)nn(C)c2=O)cc1,-,-,9.9,-,-,-
c1ccc(C2=NOC(c3nnc(-c4ccccc4)o3)C2)cc1 (stereo not drawn),-,-,-,-,.,.
O=C(O)CC(NC(=O)CCc1ccccc1)c1ccc(Cl)cc1 (stereo not drawn),-,-,-,-,.,.
Cc1[nH]n(S(=O)(=O)Cc2ccccc2)c(=O)c1N=Nc1ccccc1Cl,-,-,12,-,-,-
COC(=O)c1ccc2c(C3(c4c[nH]c5ccccc45)CCN(C(=O)OC(C)(C)C)CC3)c[nH]c2c1,.,-,-,.,.,.
O=C(NC1CCCC1)C(c1cc2c(cc1[N+](=O)[O-])OCO2)N1CCCC1 (stereo not drawn),-,-,-,-,.,.
O=C(NCc1ccccc1Cl)c1cnccn1,-,-,-,-,.,.
O=C(C1CCCN1S(=O)(=O)c1ccc([N+](=O)[O-])cc1)N1CCN(c2ccccc2)CC1 (stereo not drawn),.,-,-,.,.,.
O=C(NCc1cccs1)c1cc2c(s1)CCCC2,-,-,11,-,-,-
S=C1NC[C@H](Cc2ccccc2)N1CC1CCN(CCCC2CCCCC2)CC1,.,-,-,.,.,.
COc1cc2c3cc1Oc1cc(ccc1O)C[C@@H]1c4c(cc(OC)c(O)c4Oc4ccc(cc4)C[C@@H]3N(C)CC2)CC[N+]1(C)C,.,-,13,.,-,-
C=CCC[C@H](Cc1ccc(F)cc1)C(=O)OC[C@@H](Cc1c[nH]c2ccccc12)NC(=O)[C@H](CC=C)CC(=O)N(CCO)Cc1ccccc1,-,-,12,-,-,-
CC(=O)N(C)c1ccc(N=Nc2ccc3ncccc3c2)cc1,.,-,12,-,-,-
COc1ccc(C(=O)NCC2CCCN2S(=O)(=O)c2ccccc2)cc1OC (stereo not drawn),.,-,9.5,.,-,-
C=CCN1C(=O)c2ccc(C(=O)N3CCN(S(=O)(=O)c4cc(C)ccc4C)CC3)cc2C1=O,-,-,-,-,.,.
CCCCNC(=O)C[C@@H]1C(=O)N(CCc2ccc(Cl)cc2)C2=CCCCC[C@]21C(=O)OC,.,-,-,.,.,.
O=C1OCC(Cn2c3ccccc3c3ccccc32)O1 (stereo not drawn),-,-,11,-,-,-
Nn1c(SCC(=O)N2CCOCC2)nnc1-c1n[nH]c2c1CCC2,.,-,-,.,.,.
CCCCn1c(SCc2nc(N)nc(Nc3ccccc3C)n2)nc2ccccc2c1=O,-,-,-,-,.,.
SMILES,NTR1 ag,PLCb3 inh,PLC-gamma1 inh,Arrestin-AP2 inh,PLCgamma1 ctr,PLCb3 confirm
O=C(CN1CCCC1)NCC12CC3CC(CC(C3)C1)C2,-,-,11,-,-,-
CCCCOCCCNC(=O)C[C@H]1C[C@@]2(C(=O)OC)C(=C[C@H](COCc3ccccc3)O[C@@H]2C)N(Cc2ccco2)C1=O,.,-,-,.,.,.
Cc1cccc2c1NC(=O)/C2=C\C(=O)c1cccs1,-,-,-,-,.,.
Cc1ccc([N+](=O)[O-])cc1CN1CCN(c2ncc(Cc3ccccc3)cn2)CC1,.,14,-,.,-,-
O=C(O)C1CCCCC1C(=O)Nc1nccs1 (stereo not drawn),-,-,11.8,-,-,-
CC1CCCCN1C(=O)CSc1nc2ccccc2n1CC(=O)N1CCc2ccccc21 (stereo not drawn),-,-,9.6,-,-,-
Nc1c(C(=O)Nc2ccc(S(=O)(=O)N3CCCC3)cc2)sc2nc3cc4c(cc3cc12)CCC4,.,-,-,-,.,.
COc1cccc(/C=N/NC(=O)CNC(=O)COc2ccccc2)c1O,-,-,-,-,.,.
CCCCNC(=O)C[C@@H]1C(=O)N(Cc2ccc(OC)cc2)C2=CCN(C(=O)OC(C)(C)C)C[C@]21C(=O)OCC,.,-,-,.,.,.
O=C(NCCc1ccccc1)c1c[nH]c2ccccc2c1=O,.,11,-,.,-,-
CCn1nnnc1SCC(=O)N1CCCc2ccccc21,-,11,-,-,-,-
